Measured values as given in the EternaBench riboswitch data.

Test system: MS2 coat protein
Assay: apparent Kd, MS2 coat protein; higher = weaker binding; RNA-MaP array; FMN 200 µM where present
Procedure, shortened: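 Designs were transcribed by stalled E. coli RNA polymerase on Illumina sequencing-chip clusters. They were titrated with SNAP-549-labelled MS2 coat protein from 0.7 or 1.5 nM, doubling to 3 µM, without and then with constant ligand. Buffer: 100 mM Tris-HCl pH 7.5, 80 mM KCl, 4 mM MgCl2, BSA, DTT, yeast tRNA, Tween-20. Green signal was normalised to red-channel RNA signal and control-cluster median Fmax. Apparent Kd is the median of filtered per-cluster binding-curve fits.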

[1] = designed as: ON switch for flavin mononucleotide, no ligand
[2] = ligand present: flavin mononucleotide, designed as: ON switch for flavin mononucleotide
[3] = designed as: OFF switch for flavin mononucleotide, no ligand
[4] = ligand present: flavin mononucleotide, designed as: OFF switch for flavin mononucleotide

Sequence | apparent Kd [1] | apparent Kd [2] | apparent Kd [3] | apparent Kd [4]
GCAGGUUUACGAGGAUAUGGGUGGUACGAACAUGAGGAUCACCCAUGUUUCCCAGAAGGCGUAGCCUAACAAAGAGAACAGGAG | 418 nM | 22.2 nM | – | –
UGUUGUAUUACAGGAUAUCUAUUAUUUUUACUUAGAGAAGGGUAUUCACAUGAGGAUCACCCAUGUAUAUACGAGGAAGUUGUG | 54.2 nM | 56 nM | – | –
CCGAAUAUGCAGGAUAUCGUAUCGGAAACGAUACGAGAAGGGCAAACAUGAGGAUCACCCAUGUUCCUUAACGG | – | – | 18.6 nM | 20.2 nM
GGCACACAUGAGGAUCACCCAUGUGAGGAUAUGUUAGUUUCGGCCAAAGCCGAAAUUAACAGAAGGCACAUGCC | – | – | 14.9 nM | 26.4 nM
AGACGACAACAUGAGGAUCACCCAUGUUCUAGUUUAGAGUCGCAGGAUAUGACUUCGAAGCUUAGUCAGAAGGGUGAAUUCACA | 37.8 nM | 51 nM | – | –
GGACGUCACAUUAACAUGAGGAUCACCCAUGUCAAAAGACAUGAGGAUAUGGAUCCGAAAAGGAUCCAGAAGGCAUGGACGUCC | 555 nM | 36.6 nM | – | –
CUUUUGUGAGGAUAUCAGUAGUAAAAAAAUAAAAUUACUACUGAGAAGGUACAUGAGGAUCACCCAUGUUCCUC | – | – | 14.2 nM | 17.6 nM
UUUACAUGAGGAUCACCCAUGUUUUGAAAGAUUAGUUUUGGUGAGGAUAUACAUGAUAAAGAAUUGUAGAAGGCACUGGGUACA | 45.4 nM | 28.6 nM | – | –
GUCGUGUGAGGAUAUGGAUCGACGCAGUGACAGUCAGCGACCUAGAAGGCACAUGAGGAUCACCCAUGUAUGUG | – | – | 54.6 nM | 97.5 nM
CCGACGAAAGUCGAACGAUGUAGCAGAAGGACAUGAGGAUCACCCAUGUCAGCUGUAACAGCCAUGUAGGAUAUGCUACAUCGU | – | – | 4.28 nM | 5.85 nM
GGCUUGCAGCUAGGAUAUGGGCGAUCACAUGAGGAUCACCCAUGUCAACAUCAAAACAAGAUUAACCAGAAGGAGCCGCGGGUU | 50.6 nM | 153 nM | – | –
GGAUUACAUGAGGAUCACCCAUGUGAGGAUAUCGAUGUCCUCAGUAGAGUGCGGGACUCGAGAAGGCACUUGGA | – | – | 70.1 nM | 95.9 nM
GCUGUGGCAUGAGGAUAUGGUCACGUUUCGUGACCAGAAGGCAUGUCAAUAGACAUGAGGAUCACCCAUGUAGUUAACACAGCA | 497 nM | 41.9 nM | – | –
AGAAUAGAAAGAUUAAUAUGAAUACAUGAGGAUCACCCAUGUAAGGAUAUCGACGUCAAUGACGUCGAGAAGGUACAUAAUAAG | – | – | 17.7 nM | 17.6 nM
GGAUCGAGUGUGAGGAUAUACCACUGGAUACAGUGGUAGAAGGCACAUGAGGAUCACCCAUGUCUCUACGAUCC | – | – | 16.1 nM | 51.8 nM
CUUCGUUGUAAGGAUAUCCAGACUCUUCCUGUCGGAGAAGGUACAACAUGAGGAUCACCCAUGUUGCUACAUGG | – | – | 25 nM | 38.7 nM
UAAGUACAUGAGGAUCACCCAUGUUGGAAUAGAGCAGGAUAUGUGCAGAGGGAAAUAAAAACAGAAGGGCUAAGAA | 45.3 nM | 28.6 nM | – | –
AAGAACUUAGGAUAUACAUGAGGAUCACCCAUGUAGCUUCACUUGGGCCUGAGCCCGUGUAGAAGGAAGAAAAU | – | – | 87.9 nM | 59 nM
GACGGGCAGCUCGUGAUCCCAUCGCCAGAAGGGCCACAUGAGGAUCACCCAUGUCGUAAAACAAGGCAGGAUAUGGCAGGGAAC | 9.93 nM | 5.21 nM | – | –
UGUCGGAGCAGAGGAUAUUACAUGAGGAUCACCCAUGUAUGAACCAAUAGCUGGAAACUGCAAUGUAAGAAGGCUGCUCCGACA | – | – | 11.9 nM | 107 nM
GUACUGUAGUGAGGAUAUACGAGAUCGAUAGAUCGGCGAUCCAUUUAUACAUGAGGAUCACCCAUGUAGAAGGCACUUCAGUAC | – | – | 5.62 nM | 56.6 nM
UGGACCGAGCUGUCGGUUGGCUGGCAGGAUAUGACAUGAGGAUCACCCAUGUGGGAUCUAAAUUGUCAGAAGGGCCGUUCUGGG | – | – | 212 nM | 25.4 nM
AAAAAAAAAAGAGAGGAUAUCCAAAAAAAAACAUGAGGAUCACCCAUGUAAAAAAAAAAAAAAUGGGAGAAGGCUCAAAAAAAAAA | 89.7 nM | 23.2 nM | – | –
CCCUCAACAUGAGGAUCACCCAUGUAGGAUAUCGCUAUUGUAAUCAUGAAACAUGAUUACAAUAGCGAGAAGGACAUAUGUCCC | – | – | 13.8 nM | 15.3 nM

Sequence | apparent Kd [1] | apparent Kd [2] | apparent Kd [3] | apparent Kd [4]
AAGACACAUGAGGAUCACCCAUGUUAGGAUAUACGCAUGCAUGCAUGCAUGCAUGCAAGUAGAAGGAACCAUGC | – | – | 30.5 nM | 30.6 nM
GGGUGACAUGAGGAUCACCCAUGUCAGGAUAUGCUUGAGCUUGAGAAAUCGAGUUCGAGUAGAAGGGACUGCCC | – | – | 47.3 nM | 72.3 nM
AGGAGUUUGUAGAAGGACGACUAUUAAGUUUUCGUAGGAUAUACUAUUUACAUGAGGAUCACCCAUGUUUAAAUGGAACAAUGU | – | – | 7.85 nM | 9.08 nM
UAAAAGACUAGCAACUAUCUCCACAUGAGGAUCACCCAUGUCUAGGAUAUGAGCAGCAAAGCUGCUUAGAAGGAGACGCUAGUC | – | – | 6.67 nM | 6.88 nM
CACAAGAAAGUCGAAGGUUGAAGUAGAAGGUCUAUAACAUGACAUGAGGAUCACCCAUGUGCCAAGAAGGAUAUGCUUUAAUCG | – | – | 7.97 nM | 6.53 nM
UUCAUCAAUGAAGGAUAUCUAUGUCCAACAUGAGGAUCACCCAUGUUGAGGAUCACCUAUGUGUAGGAGAAGGUCAAUAUAACU | 8.56 nM | 8.54 nM | – | –
UGAUCUAUGUAGAAGGCCCAUAUCUAUAUUUAGGGAGGAUAUACAUGAGGAUCACCCAUGUAUAGAGCGGGUGGACCCGUCACU | – | – | 74.1 nM | 185 nM
GGUGCGUUUGUGAGGAUAUGCUGGUCCUUGGUUCGGCAGAAGGCACAUGAGGAUCACCCAUGUGGUGUCGUUCC | – | – | 15 nM | 23.3 nM
CGCAUGUAAGGAUAUUAGUAGUAGUCAGAAUAGACUAUUACUGAGAAGGUACAUGAGGAUCACCCAUGUAAGCG | – | – | 62.9 nM | 419 nM
AAUUAUUAUUGAGGAUAUCGUAUUGAAACAAUACGAGAAGGCGGAAUAAACAUGAGGAUCACCCAUGUGAGCCUGAUGCUUAUG | – | – | 25 nM | 36.1 nM
GUCGUGUGAGGAUAUGAUUGUACGGCAGACUAGCGUCUGCUUCAGAAGGCACAUGAGGAUCACCCAUGUUUGUC | – | – | 18.6 nM | 34.4 nM
GGCUUCUUCACAGGAUAUGGUUUUUUAAGUAUACAUGAGGAUCACCCAUGUCCAGAAGGGUGAGGGUUCGGCGUGCGGUGUCGG | 384 nM | 42.7 nM | – | –
UCGGGUUAUACAGGAUAUGUUUAGGUUUAUUCAUGCAGUUAUUAAUUUAUGACAGAAGGGUAUACAUGAGGAUCACCCAUGUCA | – | – | 542 nM | 387 nM
ACAGAUCCUGACAUGAGGAUCACCCAUGUUAGAUUGUUAUGUCAGGAUAUUAUCUGGCAACCAGAUGAGAAGGGACGAUCUGUG | 240 nM | 15.5 nM | – | –
CAAUUUAGCGAGAAGGAGCGCCCGUAGGUACAUGAGGAUCACCCAUGUCCUUUGUGCUCUACGCGCUAGGAUAUCGAUAAACAG | – | – | 20.9 nM | 116 nM
GUCCGGAGGGAGAAGGGCUAGGAGGUCCAGCUUAUGUGUGUUGCAACAUGAGGAUCACCCAUGUAGCAGGAUAUCCCUUGUACA | – | – | 52.1 nM | 219 nM
GGAGCACACAUUAACAUGAGGAUCACCCAUGUCAAAAGACAUGAGGAUAUGGAUCCGAAAAGGAUCCAGAAGGCAUUGUGCUCC | 372 nM | 28.2 nM | – | –
AUCGUUGACUGGACGAGAAUAGGGCAGGAUAUACAUGAGGAUCACCCAUGUGAAGCACGAAAGAGGUAGAAGGGCCCACGUCAU | – | – | – | 20.5 nM
CUAAAUCAUGUAGGAUAUGCAUGGCGAAGCUACGCAGAAGGACAUGAGGAUCACCCAUGUCUCUCCGUCUGCAUACAGACGGAG | – | – | 20.1 nM | 123 nM
AAACAGUACGAGAAGGGCUACAUGAGGAUCACCCAUGUAGACGGUCGUGUGGCAGGAUAUCGAACGCACCCGAAACGGUGUGUU | – | – | 5.07 nM | 7.03 nM
GCGUAUAUAAGAUUUAUUUAACAGUCAGAAGGUGAUAAUACGACAUGAGGAUCACCCAUGUAAUUCAAGGAUAUGAUCUUACGC | 133 nM | 65.7 nM | – | –
CUGACGUCAGGAUAUCUGAUGUCUAACUUCGGUUAGACAUCAGAGAAGGGACAUGAGGAUCACCCAUGUCAGAA | – | – | 25.5 nM | 20.8 nM
UGAUAACAUGUAGGAUAUCCAGCAUUGACCAUCGGAGAAGGACAUGAGGAUCACCCAUGUACCGAUACAAUGGGAUAACGGAAU | – | – | 15.7 nM | 17.7 nM
GCCUCAUAGUAGAAGGGACUAUUACAGUAAUUUUUUUAGAUUAAAUAACAUGAGGAUCACCCAUGUCAGGAUAUACUAAGAGGC | – | – | 26.4 nM | 37.1 nM
